SENP8 block-1 – SENP8 protease inhibitors, primary screen, biochemical, luminescence. purified SENP8, Z-RLRGG-aminoluciferin cleavage. 1.2% of 330,000 active. inhibition, % at 10 µM. AID 2540, 2010; in the data active means inhibition above about 50%
SENP8 block-2 – human SENP8 protease inhibitors, primary screen, biochemical, fluorescence, Nedd8 protein substrate, uHTS; Sentrin-specific protease 8 (Homo sapiens), Q96LD8; recombinant SENP8; inhibition, % at 20 µM; 0.64% of 360,000 active; AID 602440, 2012; in the data active means inhibition mostly above about 40%, no sharp cut-off; inactive means mostly below about 27%
Apaf-1 inh – inhibitors of human Apaf-1 apoptosome, primary screen, biochemical, DEVD-Rh110 fluorescence, uHTS; inhibition, % at 20 µM; 0.71% of 330,000 active; reconstituted apoptosome caspase-3 activity; AID 489030, 2010; active means inhibition of at least 40% at 20 µM;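 further: plate controls were DMSO wells for no effect and DEVD-CHO caspase inhibitor wells for full effect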
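Medium: Hepes buffer, pH 7.5 / System: biochemical Apaf-1 apoptosome reconstitution / Measured by: Rh110 fluorescence, excitation 480 nm, emission 540 nm / Times: compound with Apaf-1, dATP, procaspase-3 30 min, then 50 min reaction, room temperature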
SENP7 inh – SENP7 protease inhibitors, primary screen, biochemical, luminescence, uHTS. recombinant SENP7, Z-RLRGG-aminoluciferin luminescence, 40 min. 1.5% of 330,000 active. inhibition, % at 5 µM;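 active means inhibition above about 50% at the single test dose, limit read from the data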;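 further: plate controls were DMSO with enzyme for no effect and no enzyme buffer wells for full effect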
SENP6 inh – SENP6 protease inhibitors, primary screen, biochemical, luminescence, uHTS | 1.8% of 330,000 active | AID 2599, 2010 | Sentrin-specific protease 6 (Homo sapiens), Q9GZR1 | Recombinant SENP6 catalytic domain, aminoluciferin luminescence | inhibition, % at 10 µM;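 active means inhibition above about 50% at the single tested dose, limit read from the data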;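 further: plate controls were DMSO wells with enzyme for no effect and DMSO wells lacking enzyme for full effect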
Target sequence (Q9GZR1 628-1112 limits assumed): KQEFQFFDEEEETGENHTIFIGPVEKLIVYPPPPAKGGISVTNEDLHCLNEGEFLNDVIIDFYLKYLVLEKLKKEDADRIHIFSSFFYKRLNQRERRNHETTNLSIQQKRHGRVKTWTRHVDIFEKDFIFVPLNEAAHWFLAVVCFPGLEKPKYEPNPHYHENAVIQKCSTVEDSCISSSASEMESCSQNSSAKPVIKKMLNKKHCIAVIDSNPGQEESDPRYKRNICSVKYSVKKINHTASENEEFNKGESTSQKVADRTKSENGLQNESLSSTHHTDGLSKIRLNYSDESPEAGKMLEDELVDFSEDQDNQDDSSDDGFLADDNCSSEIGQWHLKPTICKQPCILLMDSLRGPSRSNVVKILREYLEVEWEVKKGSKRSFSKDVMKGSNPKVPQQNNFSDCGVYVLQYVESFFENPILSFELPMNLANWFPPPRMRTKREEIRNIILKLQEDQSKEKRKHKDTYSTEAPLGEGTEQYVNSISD
UBC13 inh – UBC13 polyubiquitin chain formation inhibitors, primary screen, biochemical, TR-FRET, uHTS. AID 485273, 2010. inhibition, % at 20 µM. 0.47% of 330,000 active. Ubiquitin-conjugating enzyme E2 N (Homo sapiens), P61088; in the data active means inhibition above about 45%, passing the limit was not always enough; inconclusive means no clear call, values can overlap the other calls
Target sequence (P61088 whole entry, looked up): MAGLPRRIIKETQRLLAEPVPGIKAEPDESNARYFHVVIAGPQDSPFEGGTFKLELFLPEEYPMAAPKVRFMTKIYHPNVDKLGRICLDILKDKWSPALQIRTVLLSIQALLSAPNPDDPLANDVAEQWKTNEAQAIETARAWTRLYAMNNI
Casp3 UBC13 ctr – CASP3 inhibitor validation, counterassay for project on UBE2N polyubiquitination blockers, biochemical, one dose. shares compounds with UBC13 inh. Recombinant caspase-3, Caspase-Glo 3/7 luminescence, 60 min. inhibition, % at 20 µM. 4% of 1,400 active. AID 488856, 2010;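 active means mean inhibition across replicates above about 26%, limit read from the data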;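 further: plate controls were DMSO with caspase-3 for no effect and DMSO wells lacking enzyme for full effect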
UBC13 conf – UBC13 polyubiquitination inhibitors, single-point retest, confirmation, biochemical, TR-FRET, single concentration | shares compounds with UBC13 inh | 68% of 1,400 active | AID 488859, 2010 | inhibition, % at 10 µM; in the data active means inhibition above about 45%; inconclusive means no clear call, values can overlap the other calls
An asterisk follows results filed as active. Compounds with a hit are over-represented: about 3% of the library has one in this group of screens.

How did CCC(=O)NC(c1cccs1)c1cc(Cl)c2ccccc2c1O (centres undefined) do in these assays?
SENP8 block-1: 9; SENP8 block-2: -480; Apaf-1 inh: 6; SENP7 inh: 3; SENP6 inh: -14; UBC13 inh: 49*; Casp3 UBC13 ctr: -2; UBC13 conf: 34

How did CCCCN(CC)CCCNC(=O)c1cc2c(=O)n(C)c3ccccc3c2n1C do in these assays?
SENP8 block-1: 2; SENP8 block-2: -99; Apaf-1 inh: 13; SENP7 inh: 0; SENP6 inh: 6; UBC13 inh: 49*; Casp3 UBC13 ctr: -4; UBC13 conf: 36

What do the screens show for `CN(C)CCNc1oc(COc2ccc(Cl)cc2Cl)nc1C#N`?
SENP8 block-1: -7; SENP8 block-2: -17; Apaf-1 inh: 6; SENP7 inh: -10; SENP6 inh: -16; UBC13 inh: 91*; Casp3 UBC13 ctr: -2; UBC13 conf: 98*

How did COc1ccc2sc3ccccc3c(=O)c2c1OC do in these assays?
SENP8 block-1: 5; SENP8 block-2: -23; Apaf-1 inh: 8; SENP7 inh: -4; SENP6 inh: 20; UBC13 inh: -3

How did CCC(=O)N(CC)Cc1cc(=O)[nH]c2ccccc12 do in these assays?
SENP8 block-1: -3; SENP8 block-2: -4; Apaf-1 inh: 5; SENP7 inh: -7; SENP6 inh: 4; UBC13 inh: 2

How did C[C@H]1CN([C@@H](C)CO)C(=O)c2cc(NS(=O)(=O)c3ccc(Cl)cc3)ccc2O[C@@H]1CN(C)CC1CCCCC1 do in these assays?
SENP8 block-1: 3; SENP8 block-2: -7; Apaf-1 inh: 18; SENP7 inh: -3; SENP6 inh: 6; UBC13 inh: 10

What do the screens show for `CC(C)(C)c1ccc(-c2nc3c(C#N)c(-c4ccc5c(c4)OCO5)ccn3n2)cc1`?
SENP8 block-1: -8; SENP8 block-2: -291; Apaf-1 inh: 18; SENP7 inh: 0; SENP6 inh: -2; UBC13 inh: 48*; Casp3 UBC13 ctr: -4; UBC13 conf: inconclusive

Results for Cc1c(NC(=O)c2ccc(NS(=O)(=O)c3ccc(F)c(F)c3)cc2)c(=O)n(-c2ccccc2)n1C ?
SENP8 block-1: 6; SENP8 block-2: 8; Apaf-1 inh: -6; SENP7 inh: -1; SENP6 inh: -13; UBC13 inh: 8

How did O=C(NNC(=O)c1ccccn1)c1ccc(OC(F)F)cc1 do in these assays?
SENP8 block-1: -6; SENP8 block-2: 5; Apaf-1 inh: -4; SENP7 inh: 11; SENP6 inh: 21; UBC13 inh: 96*; Casp3 UBC13 ctr: 59*; UBC13 conf: 68*

What do the screens show for `COc1ccc(/C(N)=N/OC(=O)CSc2ccc(C)cc2)cc1`?
SENP8 block-1: 2; SENP8 block-2: 9; Apaf-1 inh: -6; SENP7 inh: 1; SENP6 inh: -16; UBC13 inh: 8

What do the screens show for `CC[C@]12CCCN3CCc4c(n(c5ccccc45)[C@](O)(C(=O)OC)C1)[C@@H]32`?
SENP8 block-1: -16; SENP8 block-2: -241; Apaf-1 inh: -1; SENP7 inh: -2; SENP6 inh: 1; UBC13 inh: 5

Results for COc1ccc(C(=O)NC(=S)NNC(=O)c2ccc(NC(C)=O)cc2)cc1Br ?
SENP8 block-1: -7; SENP8 block-2: -7; Apaf-1 inh: 6; SENP7 inh: -7; SENP6 inh: 3; UBC13 inh: 71*; Casp3 UBC13 ctr: 1; UBC13 conf: 104*

How did COC(=O)c1c(NC(=S)NN2CCN(C)CC2)sc2c1CCC(C)C2 (centres undefined) do in these assays?
SENP8 block-1: 4; SENP8 block-2: 4; Apaf-1 inh: 36; SENP7 inh: 5; SENP6 inh: -9; UBC13 inh: 62*; Casp3 UBC13 ctr: 4; UBC13 conf: 91*

How did COc1ccc(COC(=O)c2ccc(S(=O)(=O)N3CCC(C)CC3)cc2)cc1 do in these assays?
SENP8 block-1: -7; SENP8 block-2: 5; Apaf-1 inh: 38; SENP7 inh: 8; SENP6 inh: 3; UBC13 inh: -5

How did CCN1CCN(C(=O)CSc2cc(=O)n(CC)c3ccccc23)CC1 do in these assays?
SENP8 block-1: 6; SENP8 block-2: -17; Apaf-1 inh: 2; SENP7 inh: -2; SENP6 inh: 10; UBC13 inh: 47*; Casp3 UBC13 ctr: -2; UBC13 conf: inconclusive

How did O=C(COc1ccc(Cl)cc1)OCC(=O)N1CCCc2ccccc21 do in these assays?
SENP8 block-1: -3; SENP8 block-2: 10; Apaf-1 inh: -14; SENP7 inh: -1; SENP6 inh: -3; UBC13 inh: 63*; Casp3 UBC13 ctr: -3; UBC13 conf: -3

Results for Cc1cccc(OCCCC(=O)NNC(=O)c2ccccn2)c1 ?
SENP8 block-1: 4; SENP8 block-2: 4; Apaf-1 inh: -8; SENP7 inh: 5; SENP6 inh: 4; UBC13 inh: 75*; Casp3 UBC13 ctr: -3; UBC13 conf: 16

What do the screens show for `COc1ccccc1/C=C1\SC(=O)N(CC(=O)N(C)C2CCS(=O)(=O)C2)C1=O` (centres undefined)?
SENP8 block-1: -1; SENP8 block-2: -64; Apaf-1 inh: 3; SENP7 inh: 2; SENP6 inh: 0; UBC13 inh: -3

Results for CCN1CCN(c2cc(C)c3cc(NC(=S)N4CCN(c5ccc(F)cc5)CC4)ccc3n2)CC1 ?
SENP8 block-1: 2; SENP8 block-2: -223; Apaf-1 inh: -1; SENP7 inh: -5; SENP6 inh: -10; UBC13 inh: 47*; Casp3 UBC13 ctr: 2; UBC13 conf: 43

What do the screens show for `O=C(CCN1C(=O)/C(=C/c2ccco2)SC1=S)Nc1ccc(C(=O)O)c(O)c1`?
SENP8 block-1: 3; SENP8 block-2: 24; Apaf-1 inh: 7; SENP7 inh: 5; SENP6 inh: -8; UBC13 inh: -2

What do the screens show for `COc1cc(C(CCN2CCCC2)c2c(OC)cc(OC)c3c(-c4ccccc4)cc(=O)oc23)cc(OC)c1OC` (centres undefined)?
SENP8 block-1: 7; SENP8 block-2: -44; Apaf-1 inh: 11; SENP7 inh: -4; SENP6 inh: -12; UBC13 inh: 46*; Casp3 UBC13 ctr: 1; UBC13 conf: 40

How did O=C(CCCn1c(=S)[nH]c2ccc(Br)cc2c1=O)N1CCN(c2ccccn2)CC1 do in these assays?
SENP8 block-1: 0; SENP8 block-2: 9; Apaf-1 inh: 7; SENP7 inh: 2; SENP6 inh: -2; UBC13 inh: 45*; Casp3 UBC13 ctr: -2; UBC13 conf: 44
